Measurements reported in ChEMBL document CHEMBL4393735, “Molecular modelling, synthesis, and biological evaluations of a 3,5-disubstituted isoxazole fatty acid analogue as a PPARα-selective agonist” (Bioorg Med Chem, 2019).
Activity calls are given as the source filed them.

Key:
[1] = molecular target: T1, Peroxisome proliferator-activated receptor gamma (Homo sapiens) (UniProt P37231); assay: Inverse agonist activity at full length human FLAG-tagged GAL4-DBD fused PPARgamma LBD (205 to 505 residues) expressed in COS1 cells assessed as inhibition of rosiglitazone binding measured after 18 hrs by dual luciferase reporter gene assay; type: cell-based
T1 sequence (whole entry): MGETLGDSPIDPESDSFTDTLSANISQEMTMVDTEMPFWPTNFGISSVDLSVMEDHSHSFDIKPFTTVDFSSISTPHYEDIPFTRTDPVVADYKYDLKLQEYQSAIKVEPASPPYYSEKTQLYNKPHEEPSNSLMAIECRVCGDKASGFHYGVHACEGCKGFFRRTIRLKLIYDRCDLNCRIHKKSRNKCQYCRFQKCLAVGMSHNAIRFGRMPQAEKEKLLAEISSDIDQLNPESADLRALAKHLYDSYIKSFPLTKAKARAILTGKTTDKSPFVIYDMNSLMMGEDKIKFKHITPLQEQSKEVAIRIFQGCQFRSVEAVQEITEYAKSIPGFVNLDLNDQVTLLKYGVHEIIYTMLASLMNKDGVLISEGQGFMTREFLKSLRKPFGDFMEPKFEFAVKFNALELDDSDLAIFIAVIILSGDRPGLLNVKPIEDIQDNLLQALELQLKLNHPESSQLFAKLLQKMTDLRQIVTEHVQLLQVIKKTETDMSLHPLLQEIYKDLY
How it was run: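 COS-1 cells carried GAL4-DBD–PPARγ-LBD with a UAS-luciferase reporter and Renilla control. Cells were titrated with increasing test compound in the presence of 1.0 μM rosiglitazone for 18 h in 0.1% DMSO. Firefly/Renilla ratio, normalized to GAL4-only activity.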

SGBS [2] = assay: Upregulation of ANGPTL4 gene expression in human preadipocyte derived from Simpson-Golabi-Behmel syndrome (SGBS) patient at 25 uM measured for 12 days by qRT-PCR analysis; type: functional, cell-based
How it was run: (§1)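 SGBS cells were differentiated with serum-free induction medium containing 25 μM test agent, 2 μM rosiglitazone or 0.1% DMSO from day 0. IBMX and dexamethasone were removed on day 4 and medium was renewed on day 8. RNA was taken on days 0, 4, 8 and 12 for qPCR, normalized to TBP and to day 0. At least three biological replicates in duplicate, two-way ANOVA with Bonferroni.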

[3] = molecular target: T2, Peroxisome proliferator-activated receptor alpha (Homo sapiens) (UniProt Q07869); assay: Agonist activity at PPARalpha in human Huh7 cells assessed as PPARA mRNA expression at 50 uM measured after 18 hrs by qRT-PCR analysis; type: cell-based
T2 sequence (whole entry): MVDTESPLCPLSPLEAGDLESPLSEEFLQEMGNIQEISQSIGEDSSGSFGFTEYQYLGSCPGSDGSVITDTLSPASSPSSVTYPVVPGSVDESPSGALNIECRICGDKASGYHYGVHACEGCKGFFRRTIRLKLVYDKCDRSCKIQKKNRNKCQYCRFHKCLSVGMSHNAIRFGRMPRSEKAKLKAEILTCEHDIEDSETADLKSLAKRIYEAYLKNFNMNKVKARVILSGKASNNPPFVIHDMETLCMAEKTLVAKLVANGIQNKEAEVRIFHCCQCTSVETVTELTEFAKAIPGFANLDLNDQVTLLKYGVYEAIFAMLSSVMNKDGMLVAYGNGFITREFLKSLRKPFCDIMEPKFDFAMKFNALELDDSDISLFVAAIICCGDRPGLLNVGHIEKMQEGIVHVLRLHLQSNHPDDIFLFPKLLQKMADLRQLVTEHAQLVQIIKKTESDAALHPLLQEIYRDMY
How it was run: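 Treatment for 18 h at 50 μM (or 1 μM for the 1 μM agents), DMSO vehicle. Harvested for qPCR. mRNA normalized to TBP by the comparative threshold method, expressed relative to DMSO control. Two biological replicates run in duplicate, mean ± SEM. Primary hepatocytes came from male C57BL/6N mice aged 7–8 weeks, isolated by portal-vein perfusion and digestion, seeded on collagen I and used on day 2. HuH-7 cells were kept in DMEM with 10% FBS and ITS.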

SGBS [4] = assay: Upregulation of CEBPA gene expression in human preadipocyte derived from Simpson-Golabi-Behmel syndrome (SGBS) patient at 25 uM measured for 12 days by qRT-PCR analysis; type: functional, cell-based; how it was run: as §1
[5] = molecular target: T1, Peroxisome proliferator-activated receptor gamma (Homo sapiens); assay: Agonist activity at full length human FLAG-taggedGAL4-DBD fused PPARgamma LBD (205 to 505 residues) expressed in COS1 cells at 25 to 50 uM measured after 18 hrs by dual luciferase reporter gene assay; type: cell-based
How it was run: (§2)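 COS-1 cells were transfected using Lipofectamine 2000 with GAL4-DBD–human NR-LBD plasmid, a 5×UAS-SV40 firefly luciferase reporter and pRL-CMV. After 6 h, cells were treated with 0, 25 or 50 μM in 0.1% DMSO (final) for 18 h. Firefly signal was normalized to Renilla, then to DMSO control and GAL4-only. Three biological replicates in quadruplicate, mean ± SEM, two-way ANOVA with Bonferroni.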

COS-1 [6] = assay: Cytotoxicity against African green monkey COS1 cells assessed as reduction in cell viability at 10^-3 M by XTT based assay relative to control; settings: chlorocebus aethiops, cos-1, 1000 µM
How it was run: (§3)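 COS-1 cells were treated across the same concentration series as the GAL4 dose-response runs. Cytotoxicity was measured as LDH released into medium (absorbance 492/750 nm) and by XTT viability assay (absorbance 450/690 nm). Results expressed relative to control.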

COS-1 [7] = assay: Cytotoxicity against African green monkey COS1 cells assessed as reduction in cell viability at 10^-4 M by LDH release assay; type: cell-based; settings: chlorocebus aethiops, cos-1, 100 µM; how it was run: as §3
[8] = molecular target: T2, Peroxisome proliferator-activated receptor alpha (Homo sapiens); assay: Agonist activity at full length human FLAG-tagged GAL4-DBD fused PPARalpha LBD (168 to 468 residues) expressed in COS1 cells at 25 to 50 uM measured after 18 hrs by dual luciferase reporter gene assay; type: cell-based; how it was run: as §2
COS-1 [9] = assay: Cytotoxicity against African green monkey COS1 cells assessed as reduction in cell viability at 10^-4 M by XTT based assay; settings: chlorocebus aethiops, cos-1, 100 µM; how it was run: as §3
[10] = molecular target: T3, Oxysterols receptor LXR-alpha (Homo sapiens) (UniProt Q13133); assay: Agonist activity at full length human GAL4-DBD fused LXRalpha LBD (164 to 447 residues) expressed in COS1 cells at 25 to 50 uM measured after 18 hrs by dual luciferase reporter gene assay; type: cell-based; how it was run: as §2
T3 sequence (whole entry): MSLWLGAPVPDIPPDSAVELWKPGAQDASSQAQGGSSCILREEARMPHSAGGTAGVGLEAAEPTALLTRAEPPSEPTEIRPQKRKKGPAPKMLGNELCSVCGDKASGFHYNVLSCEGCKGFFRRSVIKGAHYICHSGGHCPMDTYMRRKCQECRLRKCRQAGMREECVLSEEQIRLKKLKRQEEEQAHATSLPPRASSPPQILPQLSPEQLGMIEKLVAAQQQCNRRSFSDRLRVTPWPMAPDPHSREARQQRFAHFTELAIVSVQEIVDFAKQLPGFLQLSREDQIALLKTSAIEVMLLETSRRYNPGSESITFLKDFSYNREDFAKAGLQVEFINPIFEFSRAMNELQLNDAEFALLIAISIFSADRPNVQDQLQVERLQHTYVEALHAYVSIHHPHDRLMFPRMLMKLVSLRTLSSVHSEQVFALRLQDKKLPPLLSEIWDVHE

## CCCCCCCc1cc(CCCCCC(=O)O)no1
[1]
  Activity: inactive
SGBS [2]
  Activity: Active
[3]
  Activity: inactive
SGBS [4]
  Activity: Active
[5]
  Activity: inactive
COS-1 [6]
  Activity: 40%
COS-1 [7]
  Activity: Toxic
[8]
  Activity: Active
COS-1 [9]
  Activity: Toxic
[10]
  Activity: inactive
